Experimental data: ChEMBL document CHEMBL1629611, “Activity of levofloxacin alone and in combination with a DnaK inhibitor against gram-negative rods, including levofloxacin-resistant strains” (2009)
Bridges are numbered along the chain shown (N, C = ends). Roman numbers before positions name the chains, in order. [ ]: non-standard residue; d: D form. NMeR = CN[C@@H](CCCNC(=N)N)C(=O)O; Api = NC1(C(=O)O)CCNCC1; Dab = NCC[C@H](N)C(=O)O

What was measured:
Assay type in all cases: functional
Escherichia coli [1] = assay: Antimicrobial activity against Escherichia coli E439 by broth macrodilution method
Summary of the method: (§1)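 MIC by CLSI-approved broth macrodilution in one-quarter-strength cation-adjusted Mueller Hinton broth, each drug tested alone. Clinical gram-negative isolates were stored frozen at −70°C in double-strength skim milk before testing.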

Escherichia coli [2] = assay: Antimicrobial activity against Escherichia coli E395 by broth macrodilution method; summary of the method: as §1
Escherichia coli [3] = assay: Antimicrobial activity against Escherichia coli E351 by broth macrodilution method; summary of the method: as §1
Escherichia coli [4] = assay: Antimicrobial activity against Escherichia coli E394 by broth macrodilution method
Summary of the method: (§2)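 CLSI-approved broth macrodilution in one-quarter-strength cation-adjusted Mueller Hinton broth. Each drug was tested alone against each clinical gram-negative isolate to give the MIC. Strains were stored frozen at −70°C in double-strength skim milk before testing.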

Klebsiella pneumoniae [5] = assay: Antimicrobial activity against Klebsiella pneumoniae E367 by broth macrodilution method; summary of the method: as §2
Escherichia coli [6] = assay: Antimicrobial activity against Escherichia coli E409 by broth macrodilution method; summary of the method: as §2
Klebsiella pneumoniae [7] = assay: Antimicrobial activity against Klebsiella pneumoniae E362 by broth macrodilution method; summary of the method: as §1
Klebsiella pneumoniae [8] = assay: Antimicrobial activity against Klebsiella pneumoniae E431 by broth macrodilution method; summary of the method: as §2
Klebsiella pneumoniae [9] = assay: Antimicrobial activity against Klebsiella pneumoniae E363 by broth macrodilution method; summary of the method: as §1
Escherichia coli [10] = assay: Antimicrobial activity against Escherichia coli E346 by broth macrodilution method; summary of the method: as §1
Escherichia coli [11] = assay: Antimicrobial activity against Escherichia coli E341 by broth macrodilution method; summary of the method: as §1
Klebsiella pneumoniae [12] = assay: Antimicrobial activity against Klebsiella pneumoniae E366 by broth macrodilution method; summary of the method: as §1
Klebsiella pneumoniae [13] = assay: Antimicrobial activity against Klebsiella pneumoniae E371 by broth macrodilution method; summary of the method: as §2
Klebsiella pneumoniae [14] = assay: Antimicrobial activity against Klebsiella pneumoniae E369 by broth macrodilution method; summary of the method: as §2
Escherichia coli [15] = assay: Antimicrobial activity against Escherichia coli E438 by broth macrodilution method; summary of the method: as §1
Pseudomonas aeruginosa [16] = assay: Antimicrobial activity against Pseudomonas aeruginosa P335 by broth macrodilution method; summary of the method: as §1
Escherichia coli [17] = assay: Antimicrobial activity against Escherichia coli E437 by broth macrodilution method; summary of the method: as §1
Klebsiella pneumoniae [18] = assay: Antimicrobial activity against Klebsiella pneumoniae E422 by broth macrodilution method; summary of the method: as §1
Escherichia coli [19] = assay: Antimicrobial activity against Escherichia coli E412 by broth macrodilution method; summary of the method: as §2
Klebsiella pneumoniae [20] = assay: Antimicrobial activity against Klebsiella pneumoniae E372 by broth macrodilution method; summary of the method: as §2
Escherichia coli [21] = assay: Antimicrobial activity against Escherichia coli E436 by broth macrodilution method; summary of the method: as §2
Klebsiella pneumoniae [22] = assay: Antimicrobial activity against Klebsiella pneumoniae E428 by broth macrodilution method; summary of the method: as §1
Klebsiella pneumoniae [23] = assay: Antimicrobial activity against Klebsiella pneumoniae E418 by broth macrodilution method; summary of the method: as §1
Escherichia coli [24] = assay: Antimicrobial activity against Escherichia coli E434 by broth macrodilution method; summary of the method: as §2
Klebsiella pneumoniae [25] = assay: Antimicrobial activity against Klebsiella pneumoniae E368 by broth macrodilution method; summary of the method: as §2
Escherichia coli [26] = assay: Antimicrobial activity against Escherichia coli E424 by broth macrodilution method; summary of the method: as §2
Klebsiella pneumoniae [27] = assay: Antimicrobial activity against Klebsiella pneumoniae E427 by broth macrodilution method; summary of the method: as §2
Escherichia coli [28] = assay: Antimicrobial activity against Escherichia coli E413 by broth macrodilution method; summary of the method: as §2
Escherichia coli [29] = assay: Antimicrobial activity against Escherichia coli E342 by broth macrodilution method; summary of the method: as §1
Klebsiella pneumoniae [30] = assay: Antimicrobial activity against Klebsiella pneumoniae E353 by broth macrodilution method; summary of the method: as §2
Escherichia coli [31] = assay: Antimicrobial activity against Escherichia coli E393 by broth macrodilution method; summary of the method: as §1
Klebsiella pneumoniae [32] = assay: Antimicrobial activity against Klebsiella pneumoniae E426 by broth macrodilution method; summary of the method: as §2
Klebsiella pneumoniae [33] = assay: Antimicrobial activity against Klebsiella pneumoniae E370 by broth macrodilution method; summary of the method: as §2
Pseudomonas aeruginosa [34] = assay: Antimicrobial activity against Pseudomonas aeruginosa P330 by broth macrodilution method; summary of the method: as §1
Klebsiella pneumoniae [35] = assay: Antimicrobial activity against Klebsiella pneumoniae E411 by broth macrodilution method; summary of the method: as §2
Escherichia coli [36] = assay: Antimicrobial activity against Escherichia coli E435 by broth macrodilution method; summary of the method: as §2
Escherichia coli [37] = assay: Antimicrobial activity against Escherichia coli E430 by broth macrodilution method; summary of the method: as §2
Escherichia coli [38] = assay: Antimicrobial activity against Escherichia coli E396 by broth macrodilution method; summary of the method: as §1
Enterobacter cloacae [39] = assay: Antimicrobial activity against Enterobacter cloacae E397 by broth macrodilution method; summary of the method: as §1
Klebsiella pneumoniae [40] = assay: Antimicrobial activity against Klebsiella pneumoniae E364 by broth macrodilution method; summary of the method: as §2
Enterobacter cloacae [41] = assay: Antimicrobial activity against Enterobacter cloacae E373 by broth macrodilution method; summary of the method: as §1
Klebsiella pneumoniae [42] = assay: Antimicrobial activity against Klebsiella pneumoniae E432 by broth macrodilution method; summary of the method: as §1
Escherichia coli [43] = assay: Antimicrobial activity against Escherichia coli E408 by broth macrodilution method; summary of the method: as §2
Escherichia coli [44] = assay: Antimicrobial activity against Escherichia coli E425 by broth macrodilution method; summary of the method: as §2
Citrobacter freundii [45] = assay: Antimicrobial activity against Citrobacter freundii E400 by broth macrodilution method; summary of the method: as §2
Citrobacter freundii [46] = assay: Antimicrobial activity against Citrobacter freundii E384 by broth macrodilution method; summary of the method: as §1
Klebsiella pneumoniae [47] = assay: Antimicrobial activity against Klebsiella pneumoniae E356 by broth macrodilution method; summary of the method: as §1
Escherichia coli [48] = assay: Antimicrobial activity against Escherichia coli E410 by broth macrodilution method; summary of the method: as §1
Klebsiella pneumoniae [49] = assay: Antimicrobial activity against Klebsiella pneumoniae E433 by broth macrodilution method; summary of the method: as §1
Klebsiella pneumoniae [50] = assay: Antimicrobial activity against Klebsiella pneumoniae E354 by broth macrodilution method; summary of the method: as §1

I: H-[Api]DKGSYLPRPTPPRPIYN[NMeR]N[Dab]-NH2 / II: H-[Api]DKGSYLPRPTPPRPIYN[NMeR]N (amide I:21-II:C)
MIC (Escherichia coli [1]): 8 µg/mL | MIC (Escherichia coli [2]): 32 µg/mL | MIC (Escherichia coli [3]): 32 µg/mL | MIC (Escherichia coli [4]): 32 µg/mL | MIC (Klebsiella pneumoniae [5]): 16 µg/mL | MIC (Escherichia coli [6]): 16 µg/mL | MIC (Klebsiella pneumoniae [7]): 4 µg/mL | MIC (Klebsiella pneumoniae [8]): 4 µg/mL | MIC (Klebsiella pneumoniae [9]): 4 µg/mL | MIC (Escherichia coli [10]): 64 µg/mL | MIC (Escherichia coli [11]): 16 µg/mL | MIC (Klebsiella pneumoniae [12]): 16 µg/mL | MIC (Klebsiella pneumoniae [13]): 32 µg/mL | MIC (Klebsiella pneumoniae [14]): 8 µg/mL | MIC (Escherichia coli [15]): 8 µg/mL | MIC (Pseudomonas aeruginosa [16]): 128 µg/mL | MIC (Escherichia coli [17]): 4 µg/mL | MIC (Klebsiella pneumoniae [18]): 32 µg/mL | MIC (Escherichia coli [19]): 8 µg/mL | MIC (Klebsiella pneumoniae [20]): 4 µg/mL | MIC (Escherichia coli [21]): 8 µg/mL | MIC (Klebsiella pneumoniae [22]): 8 µg/mL | MIC (Klebsiella pneumoniae [23]): 8 µg/mL | MIC (Escherichia coli [24]): 8 µg/mL | MIC (Klebsiella pneumoniae [25]): 8 µg/mL | MIC (Escherichia coli [26]): 64 µg/mL | MIC (Klebsiella pneumoniae [27]): 8 µg/mL | MIC (Escherichia coli [28]): 32 µg/mL | MIC (Escherichia coli [29]): 256 µg/mL | MIC (Klebsiella pneumoniae [30]): 4 µg/mL | MIC (Escherichia coli [31]): 16 µg/mL | MIC (Klebsiella pneumoniae [32]): 4 µg/mL | MIC (Klebsiella pneumoniae [33]): 4 µg/mL | MIC (Pseudomonas aeruginosa [34]): 256 µg/mL | MIC (Klebsiella pneumoniae [35]): 8 µg/mL | MIC (Escherichia coli [36]): 8 µg/mL | MIC (Escherichia coli [37]): 16 µg/mL | MIC (Escherichia coli [38]): 16 µg/mL | MIC (Enterobacter cloacae [39]): 8 µg/mL | MIC (Klebsiella pneumoniae [40]): 8 µg/mL | MIC (Enterobacter cloacae [41]): 4 µg/mL | MIC (Klebsiella pneumoniae [42]): 128 µg/mL | MIC (Escherichia coli [43]): 16 µg/mL | MIC (Escherichia coli [44]): 32 µg/mL | MIC (Citrobacter freundii [45]): 8 µg/mL | MIC (Citrobacter freundii [46]): 512 µg/mL | MIC (Klebsiella pneumoniae [47]): 8 µg/mL | MIC (Escherichia coli [48]): 4 µg/mL | MIC (Klebsiella pneumoniae [49]): 8 µg/mL | MIC (Klebsiella pneumoniae [50]): 8 µg/mL

C[C@H]1COc2c(N3CCN(C)CC3)c(F)cc3c(=O)c(C(=O)O)cn1c23.C[C@H]1COc2c(N3CCN(C)CC3)c(F)cc3c(=O)c(C(=O)O)cn1c23.O [LEVOFLOXACIN]
MIC (Escherichia coli [2]): 16 µg/mL | MIC (Escherichia coli [3]): 16 µg/mL | MIC (Escherichia coli [4]): 32 µg/mL | MIC (Klebsiella pneumoniae [5]): 0.25 µg/mL | MIC (Escherichia coli [6]): 8 µg/mL | MIC (Klebsiella pneumoniae [8]): 4 µg/mL | MIC (Klebsiella pneumoniae [9]): 0.06 µg/mL | MIC (Klebsiella pneumoniae [13]): 32 µg/mL | MIC (Klebsiella pneumoniae [14]): 64 µg/mL | MIC (Pseudomonas aeruginosa [16]): 16 µg/mL | MIC (Klebsiella pneumoniae [18]): 16 µg/mL | MIC (Escherichia coli [19]): 8 µg/mL | MIC (Klebsiella pneumoniae [20]): 0.25 µg/mL | MIC (Escherichia coli [21]): 0.125 µg/mL | MIC (Escherichia coli [24]): 0.125 µg/mL | MIC (Klebsiella pneumoniae [25]): 8 µg/mL | MIC (Escherichia coli [26]): 0.25 µg/mL | MIC (Klebsiella pneumoniae [27]): 2 µg/mL | MIC (Escherichia coli [28]): 8 µg/mL | MIC (Klebsiella pneumoniae [30]): 0.25 µg/mL | MIC (Escherichia coli [31]): 16 µg/mL | MIC (Klebsiella pneumoniae [32]): 4 µg/mL | MIC (Klebsiella pneumoniae [33]): 32 µg/mL | MIC (Klebsiella pneumoniae [35]): 2 µg/mL | MIC (Escherichia coli [36]): 0.125 µg/mL | MIC (Escherichia coli [37]): 0.125 µg/mL | MIC (Escherichia coli [38]): 16 µg/mL | MIC (Enterobacter cloacae [39]): 16 µg/mL | MIC (Klebsiella pneumoniae [40]): 2 µg/mL | MIC (Enterobacter cloacae [41]): 0.06 µg/mL | MIC (Escherichia coli [43]): 32 µg/mL | MIC (Escherichia coli [44]): 2 µg/mL | MIC (Citrobacter freundii [45]): 32 µg/mL | MIC (Citrobacter freundii [46]): 0.125 µg/mL | MIC (Escherichia coli [48]): 4 µg/mL | MIC (Klebsiella pneumoniae [49]): 16 µg/mL | MIC (Klebsiella pneumoniae [50]): 16 µg/mL
